Only some compounds are listed: those with a hit (about 9.6% of all), similar ones and a draw of the others.
TNAP act hi DEA: TNAP activators at high phosphate acceptor level, primary screen, biochemical, luminescence, uHTS; Alkaline phosphatase, tissue-nonspecific isozyme (Homo sapiens), P05186; purified TNAP, CDP-star luminescence, 1 M DEA, 30 min; active compounds read high; 0 = EDTA background, 1 = DMSO-only activity; activation factor at 20 µM; 200,000 tested, under 10 active; AID 1136, 2008;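 active = activation factor at least 2 at 20 µM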
Target sequence (P05186 whole entry, looked up): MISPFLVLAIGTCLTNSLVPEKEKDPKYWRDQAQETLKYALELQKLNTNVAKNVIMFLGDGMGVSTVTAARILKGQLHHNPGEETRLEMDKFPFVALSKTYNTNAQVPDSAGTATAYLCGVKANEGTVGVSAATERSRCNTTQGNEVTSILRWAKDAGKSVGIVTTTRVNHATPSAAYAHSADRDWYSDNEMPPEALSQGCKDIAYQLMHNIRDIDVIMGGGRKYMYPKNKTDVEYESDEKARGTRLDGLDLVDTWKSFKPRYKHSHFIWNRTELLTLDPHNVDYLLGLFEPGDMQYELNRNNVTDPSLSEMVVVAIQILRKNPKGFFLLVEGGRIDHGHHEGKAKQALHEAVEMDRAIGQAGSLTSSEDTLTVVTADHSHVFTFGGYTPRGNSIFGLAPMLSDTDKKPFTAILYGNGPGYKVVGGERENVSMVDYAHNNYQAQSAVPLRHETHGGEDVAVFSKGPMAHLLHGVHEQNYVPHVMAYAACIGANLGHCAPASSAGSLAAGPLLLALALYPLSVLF
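system = human TNAP | amount = enzyme diluted 1/800 final | reagent = 100 µM CDP-star substrate | signal = luminescent substrate turnover signal | dosing = one dose, 20 µM | benchmarks = EDTA negative control, DMSO positive control | measure = activation factor | timing = 30 min reaction, room temperature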
TNAP inh hiacc: human TNAP enzyme inhibitors, primary screen, biochemical, luminescent, high phosphate acceptor level, uHTS; Alkaline phosphatase, tissue-nonspecific isozyme (Homo sapiens), P05186; purified TNAP, CDP-star luminescence, 1 M DEA; inhibition, % at 20 µM; 0.03% of 200,000 active;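 active = over 50% inhibition of tissue-nonspecific alkaline phosphatase at 20 µM in the single-dose screen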;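 also: plate controls were DMSO wells for no effect and EDTA-quenched wells as full inhibition for full effect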
bCat KO growth: primary screen for growth suppressors in beta-catenin knockout HCT116 cells (colon tumor, human); HCT116 beta-catenin knockout viability, CellTiter-Glo, 60 h; active compounds read low; viability, % at 10 µM; 1.5% of 140,000 active; AID 818, 2007;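 active = viability at or under a set limit, the compound median less 4 SD, cut at about 6% in these data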;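 also: 0% = Hyamine 1622 control at 20 µM and 100% = untreated cell control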
TNAP inh noacc: human TNAP enzyme inhibitors, primary screen, biochemical, luminescent, no phosphate acceptor, uHTS; AID 1012, 2008; 0.26% of 200,000 active; inhibition, % at 20 µM; Alkaline phosphatase, tissue-nonspecific isozyme (Homo sapiens), P05186; purified TNAP, CDP-star luminescence, 30 min;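 active = tissue-nonspecific alkaline phosphatase inhibition above about 50% at 20 µM in the single-dose screen, limit read from the data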;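 also: 0% = DMSO negative control and 100% = EDTA positive control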
HCT116 PTEN-null: growth suppression of PTEN-null HCT116, primary screen, cell-based, CellTiter-Glo | HCT116 PTEN-null viability, 60 h; active compounds read low | 1.2% of 140,000 active | viability, % at 10 µM;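 active = viability at or below a set limit, 4 SD under the median of all tested compounds, cut at about 3.7% in these data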;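 also: PTEN knockout HCT116 line with beta catenin targeted HCT116 as companion control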
L major viab: Leishmania major promastigote growth inhibition, primary screen; 9% of 200,000 active; inhibition, % at 10 µM; Leishmania major promastigotes, resazurin fluorescence viability; in the data active = inhibition above about 50%;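 also: promastigotes grown with compound for 44 hours at 28 °C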
* = called active by the depositor.

For c1ccc(CN2CCOCC2)cc1 the results were TNAP act hi DEA 1.1, TNAP inh hiacc -5.8, bCat KO growth 103.1, TNAP inh noacc -11.1, HCT116 PTEN-null 114.0 and L major viab -4.7.
CN(CCCNC(=O)c1cccn2c(=O)c3ccccc3nc12)Cc1ccccc1 was read as TNAP act hi DEA 1, TNAP inh hiacc -4.9, bCat KO growth 19.1, TNAP inh noacc -9.5, HCT116 PTEN-null 28.1 and L major viab 100.1*.
Screening CC(C)N1CSC(=S)N(Cc2ccccc2)C1 returned TNAP act hi DEA 1.1, TNAP inh hiacc -5.2, TNAP inh noacc 4.7 and L major viab 74.8*.
For CC(C)CC(NC(N)=O)C(=O)OCC(=O)Nc1ccc(OC(F)F)cc1 (stereo unspecified) the results were TNAP act hi DEA 1.1, TNAP inh hiacc -5.6, TNAP inh noacc -3.6 and L major viab -5.6.
`CCN(CC)CCCNC(=O)c1cc2c(=O)n(C)c3ccccc3c2n1C` gave TNAP act hi DEA 1, TNAP inh hiacc -2.9, bCat KO growth 70.8, TNAP inh noacc -20.1, HCT116 PTEN-null 73.7 and L major viab 35.0.
Cc1cc([N+](=O)[O-])c(C)cc1-c1ccc(/C=N/NC(=O)c2cccnc2)o1 was read as TNAP act hi DEA 1, TNAP inh hiacc 0.2, TNAP inh noacc -21.6 and L major viab 100.0*.
O=[N+]([O-])c1cccc(N/N=C/c2cccc(O)c2O)c1 was read as TNAP act hi DEA 0.9, TNAP inh hiacc 6.5, TNAP inh noacc 2.4 and L major viab 90.1*.
For O=S(=O)(Nc1ccc(N=Nc2ccccc2)cc1)c1ccccc1 the results were TNAP act hi DEA 0.9, TNAP inh hiacc 14.6, bCat KO growth 90.4, TNAP inh noacc 10.3, HCT116 PTEN-null 78.0 and L major viab -4.5.
Screening CCc1cc(CN2CCOCC2)c(NC(=O)c2ccccc2)s1 returned TNAP act hi DEA 1, TNAP inh hiacc -2.2, TNAP inh noacc -10.0 and L major viab 9.7.
`COc1ccccc1N(C)S(=O)(=O)c1ccc(C(=O)OCC(=O)N2CCC2)cc1` gave TNAP act hi DEA 1, TNAP inh hiacc -0.2, TNAP inh noacc -0.9 and L major viab 83.4*.
Screening COc1ccc(C(c2nnnn2C2CCCC2)N2CCN(c3ccccc3)CC2)cc1 (stereo unspecified) returned TNAP act hi DEA 1.1, TNAP inh hiacc -6.7, bCat KO growth 72.8, TNAP inh noacc -9.6, HCT116 PTEN-null 66.5 and L major viab 62.6*.
`COc1cc(NC(=O)C2=C(N3CCOCC3)/C(=C\c3ccc(Br)cc3)CC2)cc(OC)c1OC` gave TNAP act hi DEA 1, TNAP inh hiacc -2.6, bCat KO growth 57.0, TNAP inh noacc -14.0, HCT116 PTEN-null 58.2 and L major viab 39.5.
CCC(/C=N/Nc1ccc(S(=O)(=O)N2CCCC2)cc1[N+](=O)[O-])CC was read as TNAP act hi DEA 1, TNAP inh hiacc 3.6, bCat KO growth 70.7, TNAP inh noacc 16.0, HCT116 PTEN-null 70.6 and L major viab -7.2.
For CC(C)(C)NC(=O)c1cccc(NC(=O)CSc2ccccc2)c1 the results were TNAP act hi DEA 1, TNAP inh hiacc -4.1, bCat KO growth 92.0, TNAP inh noacc -6.9, HCT116 PTEN-null 82.4 and L major viab 77.5*.
Screening COc1ccc(-c2nnc(CSc3nc4ccccc4c(=O)n3C)o2)cc1OC returned TNAP act hi DEA 1, TNAP inh hiacc -0.1, bCat KO growth 70.9, TNAP inh noacc -3.8, HCT116 PTEN-null 72.9 and L major viab 17.9.
CC1CCN(C(=O)COC(=O)c2n[nH]c3ccccc23)CC1 was read as TNAP act hi DEA 1, TNAP inh hiacc -0.3, bCat KO growth 104.6, TNAP inh noacc 58.3*, HCT116 PTEN-null 84.7 and L major viab -0.5.
`Cc1ccc(NC(=S)N(CCCN2CCC(C)CC2)Cc2ccco2)cc1C` gave TNAP act hi DEA 1.1, TNAP inh hiacc -5.7, TNAP inh noacc -10.8 and L major viab 82.4*.

Screening results as filed in PubChem BioAssay.
